Source: PubChem
Neddyl block: inhibitors of cullin neddylation, primary screen, biochemical, TR-FRET, uHTS, NAE and Ubc12 | NEDD8-conjugating enzyme Ubc12 (Homo sapiens) + NEDD8-activating enzyme E1 regulatory … | calls only at 25 µM | 360,000 tested, 0.58% active | AID 651699, 2012; in the data active = inhibition above about 36%
RAD54 inh: inhibitors of human RAD54 branch migration, primary screen, biochemical, fluorescence, single point. DNA repair and recombination protein RAD54-like (Homo sapiens), Q92698. RAD54 Holliday junction branch migration, FAM/BHQ fluorescence. inhibition, % at 10.4 µM. 360,000 tested, 0.14% active. AID 602329, 2012;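 active = mean normalized replicate activity at least 40 and at least half of replicates scoring 40 or more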;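 also: inhibitors cause a drop in the FAM fluorescence signal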
UBC13 polyUb: UBC13 polyubiquitin chain formation inhibitors, primary screen, biochemical, TR-FRET, uHTS. Ubiquitin-conjugating enzyme E2 N (Homo sapiens), P61088. inhibition, % at 20 µM. 330,000 tested, 0.47% active; in the data active = inhibition above about 45%, passing the limit was not always enough
Target sequence (P61088 whole entry, looked up): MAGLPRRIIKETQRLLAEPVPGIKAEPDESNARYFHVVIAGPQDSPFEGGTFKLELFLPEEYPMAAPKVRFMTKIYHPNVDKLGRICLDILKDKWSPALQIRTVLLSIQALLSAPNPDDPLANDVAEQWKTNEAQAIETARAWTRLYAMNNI
RAD52 inh: RAD52 DNA annealing inhibitors, primary screen, biochemical, FRET, single point, set 2; DNA repair protein RAD52 homolog (Homo sapiens), P43351; recombinant RAD52 DNA annealing, FRET fluorescence; inhibition, % at 18.7 µM; 360,000 tested, 0.46% active;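 active = every replicate showing at least 50% inhibition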
FID counter: compounds displacing fluorescent DNA intercalator, primary screen, artefact control for HCV NS3 helicase inhibitor project, biochemical, FID fluorescence; DNA fluorescent intercalator displacement; inhibition, % at 7.9 µM; 290,000 tested, 0.17% active; in the data active = inhibition above about 37%;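 also: higher means more ethidium bromide displaced from hairpin DNA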
Apaf-1 inh: inhibitors of human Apaf-1 apoptosome, primary screen, biochemical, DEVD-Rh110 fluorescence, uHTS. reconstituted apoptosome caspase-3 activity. 330,000 tested, 0.71% active. inhibition, % at 20 µM. Apoptotic protease-activating factor 1 (Homo sapiens), O14727; active = inhibition of at least 40% at 20 µM
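Assay system: Apoptosome proteins | Medium: pH 7.5 Hepes buffer with CHAPS, BSA, DTT | Also added: Cytochrome c and DEVD-Rh110 substrate | Times: 30 min plus 50 min, RT | Detection: Rhodamine 110 fluorescence at Ex 480/Em 540 nm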
Apaf-1 inh conf: Apaf-1 inhibitors, single-dose retest, confirmation, biochemical, fluorescence, DEVD-Rh110, 20 µM | AID 504614, 2011 | reconstituted apoptosome, caspase-3 DEVD-Rh110 fluorescence | shares compounds with Apaf-1 inh | 1,800 tested, 25% active | inhibition, % at 20 µM;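 active = mean inhibition of at least 40% at 20 µM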
Rh110 quench: Rh110 fluorescence interference by putative Apaf-1 inhibitors, confirmation, artefact control for Apaf-1 inhibitor project, biochemical, 20 µM; shares compounds with Apaf-1 inh; quenched caspase reaction; 1,800 tested, under 10 active; activation (fluorescence interference), % at 20 µM;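 active = signal rise of 40% or more at 20 µM, treated as a fluorescence artifact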
Fluor interf inh: fluorescence interference of Apaf-1 inhibitor hits, dose response, artefact control for Apaf-1 inhibitor project; shares compounds with Apaf-1 inh; fluorescence interference counterscreen, Apaf-1 assay format; IC50, µM; 460 tested, under 10 active; call rule not given here
Of the large screens only hits and unclear results are named; the others gave an inactive call (follow-up assays come after a bar, where shown). Shown are actives, neighbours in structure and some others; about 1.6% of the full set was active somewhere.

O=C(N/N=C/c1ccc(-c2ccccc2[N+](=O)[O-])o1)c1cccnc1	Apaf-1 inh 78.8 | Apaf-1 inh conf 42.8 | Rh110 quench inactive | Fluor interf inh inactive
C=CCc1cccc(/C=N/NC(=O)CNc2cccc3ccccc23)c1O	Apaf-1 inh 96.4 (no result: RAD54 inh) | Apaf-1 inh conf inactive | Rh110 quench inactive
c1cc(SC2CCCCC2)cc(-c2nc3cnccn3c2NC2CCCCC2)c1	Apaf-1 inh 41.3 (not shown: Neddyl block, FID counter) | Apaf-1 inh conf inactive | Rh110 quench inactive
COc1ccc2cc3cc(C(=O)NCCN4CCc5ccccc5C4)oc3nc2c1	none (not shown: Neddyl block, RAD52 inh)
O=c1c2ccccc2c(-c2ccccc2)nn1-c1ccccc1	none
COc1cccc(/C=N/NC(=O)NC23CC4CC(CC(C4)C2)C3)c1O	Apaf-1 inh 40.1 (not shown: Neddyl block, RAD52 inh, FID counter) | Apaf-1 inh conf inactive | Rh110 quench inactive
COC(C[C@H]1O[C@@H]1C(=O)[C@H](C)OCc1ccccc1)OC	Apaf-1 inh 48.1 (no result: FID counter) | Apaf-1 inh conf inactive | Rh110 quench inactive
CC1CCN(CCCNC(=O)C2CCCN(c3ncnc4c3nc3n4CCCCC3)C2)CC1 (stereo not drawn)	none
O=C(O)c1ccc(CN2C[C@@H](CO)O[C@@H](n3cnc4c(Nc5ccccc5)ncnc43)C2)cc1	none (no result: UBC13 polyUb, FID counter, Apaf-1 inh)
Cc1ccc(S(=O)(=O)N(C)C[C@@H]2Oc3ccc(NS(=O)(=O)c4ccccc4)cc3C(=O)N([C@@H](C)CO)C[C@H]2C)cc1	none (no result: Neddyl block, UBC13 polyUb, FID counter, Apaf-1 inh)
Cc1ccc(-n2ncc(C(=O)Nc3cc(Cl)ccc3Cl)c2C2CCNCC2)cc1	none (no result: RAD54 inh)
O=c1cc(-c2ccc(F)cc2)[nH][nH]1	Apaf-1 inh 50.3 (no result: RAD52 inh) | Apaf-1 inh conf inactive | Rh110 quench inactive
CSc1ccc(CN(C)C(=O)CSCC(=O)Nc2cc(C)on2)cc1	Apaf-1 inh 48.0 | Apaf-1 inh conf inactive | Rh110 quench inactive
O=C(CNc1cccc2ccccc12)N/N=C/C(Br)=C/c1ccccc1	Apaf-1 inh 64.9 (no result: RAD52 inh) | Apaf-1 inh conf inactive | Rh110 quench inactive
Cc1cc(OC(=O)c2ccccc2)n(CCC#N)n1	Apaf-1 inh 43.2 (no result: RAD52 inh) | Apaf-1 inh conf inactive | Rh110 quench inactive
CCOc1cccc(-c2cc(=O)[nH][nH]2)c1	Apaf-1 inh 43.9 (no result: RAD52 inh) | Apaf-1 inh conf inactive | Rh110 quench inactive
Cc1nc2sccn2c(=O)c1S(=O)(=O)N1CCN(c2ccccc2)CC1	none
COc1cccc(C2NC(=O)c3ccccc3O2)c1OC (stereo not drawn)	none (no result: RAD52 inh)
CC(C)CCC(C)N=Cc1c(O)n(Cc2ccccc2)c(=O)c2ccccc12 (stereo not drawn)	Apaf-1 inh 59.7 (no result: RAD54 inh, RAD52 inh) | Apaf-1 inh conf 56.2 | Rh110 quench inactive | Fluor interf inh inactive
CCCN1[C@H](C(=O)N[C@H](C)c2ccccc2)[C@@H](CO)[C@@H]2Cn3c(cccc3=O)[C@@H]21	none (no result: Neddyl block, RAD54 inh, UBC13 polyUb, FID counter, Apaf-1 inh)
COc1cccc(C2C(C#N)=C(C)NC3=C2C(=O)CC(C)(C)C3)c1 (stereo not drawn)	none (not shown: Neddyl block, RAD54 inh)
Cc1cc(C)c(C(N)=O)c(Nc2cccc3ccccc23)n1	Apaf-1 inh 96.2 (no result: RAD52 inh) | Apaf-1 inh conf inactive | Rh110 quench inactive
COc1ccc(-c2ccc(C3[C@H]4CNC[C@@H]3N4S(=O)(=O)c3cccc(Cl)c3)cc2)cc1 (stereo partly drawn)	none (no result: Neddyl block, RAD54 inh, UBC13 polyUb, FID counter, Apaf-1 inh)
COc1ccc2c(C(=O)CN3CCN(c4ccccc4)CC3)c[nH]c2c1	none (no result: RAD52 inh)
